Measurements: ChEMBL document CHEMBL1157090, “Diarylheptanoid from Pleuranthodium racemigerum with in vitro prostaglandin E(2) inhibitory and cytotoxic activity” (J Nat Prod, 2010)

Assays:
PC-3 = assay: Cytotoxicity against human PC3 cells after 24 hrs by ATPLite assay; type: functional, cell-based; conditions: PC-3, 24 h
How it was run: (§1)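 Cells grown in appropriate medium were exposed to test compounds at five concentrations for 24 h (5% CO2). Viability was read as cellular ATP by ATPLite luciferase luminescence and quantified against an ATP standard curve. Samples were run in triplicate, and IC50 was calculated from the concentration series.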

[1] = Cytotoxicity against mouse P388D1 cells after 24 hrs by ATPLite assay; type: functional, cell-based; conditions: P388D1, 24 h; how it was run: as §1
MCF7 = assay: Cytotoxicity against human MCF7 cells after 24 hrs by ATPLite assay; type: functional, cell-based; conditions: MCF7, 24 h; how it was run: as §1
Caco-2 = assay: Cytotoxicity against human Caco-2 cells after 24 hrs by ATPLite assay; type: functional, cell-based; conditions: Caco-2, 24 h; how it was run: as §1
HepG2 = assay: Cytotoxicity against human HepG2 cells after 24 hrs by ATPLite assay; type: functional, cell-based; conditions: HepG2, 24 h; how it was run: as §1
NIH3T3 [2] = assay: Inhibition of PGE2 production in calcium ionophore […] stimulated mouse 3T3 cells after 3 hrs; type: functional, cell-based; conditions: NIH3T3, 3 h
How it was run: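 3T3 cells in DMEM with 10% FBS were seeded at 2 × 10^5 cells/mL, held ~20 h at 37 °C and 5% CO2, then given test substance (DMSO stock, 10 mg/mL) for 3 h. […] (5 mM DMSO stock) was added for 20 min. Supernatant PGE2 was measured by EIA, in triplicate, as % inhibition versus solvent-treated stimulated cells.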

NIH3T3 [3] = assay: Cytotoxicity against mouse 3T3 cells after 3 hrs by ATPLite assay; type: cell-based; conditions: NIH3T3, 3 h

| Compound | IC50 (PC-3) [µM] | IC50 [1] [µM] | IC50 (MCF7) [µM] | IC50 (Caco-2) [µM] | IC50 (HepG2) [µM] | IC50 (NIH3T3 [2]) [µM] | IC50 (NIH3T3 [3]) [µM] |
| --- | --- | --- | --- | --- | --- | --- | --- |
| COc1cc(/C=C/C(=O)CC(=O)/C=C/c2ccc(O)c(OC)c2)ccc1O [CURCUMIN] | 22.7 | 75.7 | 51.5 | 48.6 | 43.8 |  |  |
| COc1ccc(C/C=C/CCCCc2ccc(O)cc2)cc1 | 23.6 | 117 | 56.9 | 44.8 | 40.6 | 34 | 52.8 |
